Measured values from ChEMBL document CHEMBL1806449, “A class of Trp-Trp-AA-OBzl: Synthesis, in vitro anti-proliferation/in vivo anti-tumor evaluation, intercalation-mechanism investigation and 3D QSAR analysis” (Eur J Med Chem, 2011).
pIC50: −log10 of the molar value. Peptide text beside a SMILES is read from it. * marks the point of attachment. OBn = c1ccc(CO*)cc1

Assays:
B16 = assay: Antiproliferative activity against mouse B16 cells after 48 hrs by MTT assay; format: functional, cell-based; details: B16, 48 h
Mus musculus [1] = assay: Toxicity in ICR mouse xenografted with mouse S180 cells assessed as increase in spleen index at 8.9 umol/kg; format: organism-based, CCRF S-180; details: in vivo
Method in brief: (§1)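 S180-bearing male ICR mice (10–12 weeks; 1×10^7 cells s.c. right oxter; 12 per group), daily i.p. 8.9 µmol/kg for seven days starting 24 h after implantation; NS, cytarabine and doxorubicin controls; liver, brain, kidney weights, spleen index and body-weight gain recorded.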

Mus musculus [2] = assay: Toxicity in ICR mouse xenografted with mouse S180 cells assessed as effect on liver weight at 8.9 umol/kg; format: organism-based, CCRF S-180; details: in vivo; method in brief: as §1
CCRF S-180 [3] = assay: Antitumor activity against mouse S180 cells xenografted in ICR mouse assessed as tumor growth inhibition at 8.9 umol/kg, ip administered 1 day after tumor inoculation qd for 7 days; format: functional; details: CCRF S-180, ip, read-out: GI
Method in brief: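 Male ICR mice 10–12 weeks; S180 from ascites serially transplanted weekly; 1×10^7 viable cells in 0.2 ml NS implanted s.c. at right oxter; 24 h later randomized (10 per group); daily i.p. 8.9, 0.89 or 0.089 µmol/kg/day in 0.2 ml NS, 7 days; NS and cytarabine controls; sacrificed 24 h after last dose; inhibition % = [1−(Tw/Cw)]×100.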

Mus musculus [4] = assay: Toxicity in ICR mouse xenografted with mouse S180 cells assessed as effect on kidney weight at 8.9 umol/kg; format: organism-based, CCRF S-180; details: in vivo; method in brief: as §1
H22 = assay: Antiproliferative activity against mouse H22 cells after 48 hrs by MTT assay; format: functional, cell-based; details: H22, 48 h
Mus musculus [5] = assay: Toxicity in ICR mouse xenografted with mouse S180 cells assessed as increase in body weight at 8.9 umol/kg; format: organism-based, CCRF S-180; details: in vivo; method in brief: as §1
Mus musculus [6] = assay: Acute toxicity in ICR mouse assessed as tremors at 500 mg/kg, ip administered qd for 7 days; format: organism-based; set-up: dose 500 mg/kg, route intraperitoneal; details: in vivo, 168 h
CCRF S-180 [7] = assay: Antiproliferative activity against mouse S180 cells after 48 hrs by MTT assay; format: functional, cell-based; details: CCRF S-180, 48 h
Mus musculus [8] = assay: Toxicity in ICR mouse xenografted with mouse S180 cells assessed as effect on brain weight at 8.9 umol/kg; format: organism-based, CCRF S-180; details: in vivo; method in brief: as §1
Mus musculus [9] = assay: Acute toxicity in ICR mouse assessed as tetanus at 500 mg/kg, ip administered qd for 7 days; format: organism-based; set-up: dose 500 mg/kg, route intraperitoneal; details: in vivo, 168 h
[10] = Acute toxicity in ip dosed ICR mouse assessed as lethal dose; format: organism-based; details: in vivo
Method in brief: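 Male ICR mice, 24 weeks old, got a single i.p. injection of 500 mg/kg in 0.2 ml NS (normal saline). They were watched for 7 days for neurotoxic behaviour (tremor, twitch, jumping, tetanus, supination) and for death.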

Mus musculus [11] = assay: Acute toxicity in ICR mouse assessed as jumping at 500 mg/kg, ip administered qd for 7 days; format: organism-based; set-up: dose 500 mg/kg, route intraperitoneal; details: in vivo, 168 h
Mus musculus [12] = assay: Acute toxicity in ICR mouse assessed as mortality at 500 mg/kg, ip administered qd for 7 days; format: organism-based; set-up: dose 500 mg/kg, route intraperitoneal; details: in vivo, 168 h
Mus musculus [13] = assay: Acute toxicity in ICR mouse assessed as apparent changes in any organ at 500 mg/kg, ip administered qd for 7 days; format: organism-based; set-up: dose 500 mg/kg, route intraperitoneal; details: in vivo, 168 h
K562 = assay: Antiproliferative activity against human K562 cells after 48 hrs by MTT assay; format: functional, cell-based; details: K562, 48 h
Mus musculus [14] = assay: Acute toxicity in ICR mouse assessed as twitch at 500 mg/kg, ip administered qd for 7 days; format: organism-based; set-up: dose 500 mg/kg, route intraperitoneal; details: in vivo, 168 h
HepG2 = assay: Antiproliferative activity against human HepG2 cells after 48 hrs by MTT assay; format: functional, cell-based; details: HepG2, 48 h
Mus musculus [15] = assay: Acute toxicity in ICR mouse assessed as supination at 500 mg/kg, ip administered qd for 7 days; format: organism-based; set-up: dose 500 mg/kg, route intraperitoneal; details: in vivo, 168 h

| Compound | pIC50 (B16) | Activity (Mus musculus [1]) | Activity (Mus musculus [2]) | inhibition in vivo at 8.9 µmol/kg (CCRF S-180 [3]) | Activity (Mus musculus [4]) | pIC50 (H22) | Activity (Mus musculus [5]) | Activity (Mus musculus [6]) | pIC50 (CCRF S-180 [7]) | Activity (Mus musculus [8]) | Activity (Mus musculus [9]) | LD50 [10] | Activity (Mus musculus [11]) | Activity (Mus musculus [12]) | Activity (Mus musculus [13]) | pIC50 (K562) | Activity (Mus musculus [14]) | pIC50 (HepG2) | Activity (Mus musculus [15]) |
| --- | --- | --- | --- | --- | --- | --- | --- | --- | --- | --- | --- | --- | --- | --- | --- | --- | --- | --- | --- |
| NC(=O)CC[C@H](NC(=O)[C@H](Cc1c[nH]c2ccccc12)NC(=O)[C@@H](N)Cc1c[nH]c2ccccc12)C(=O)OCc1ccccc1 (H-Trp-Trp-Gln-OBn) | 4.92 | 7.96 | 1.81 g | 72% | 0.16 g | 4.97 | 9.89 g | Non-toxic | 5.06 | 0.27 g | Non-toxic | > 500 mg/kg | Non-toxic | Non-toxic | Non-toxic | 5.05 | Non-toxic | 4.99 | Non-toxic |
| N[C@@H](Cc1c[nH]c2ccccc12)C(=O)N[C@@H](Cc1c[nH]c2ccccc12)C(=O)N[C@@H](CO)C(=O)OCc1ccccc1 (H-Trp-Trp-Ser-OBn) | 4.26 | 7.59 | 1.73 g | 18.1% | 0.16 g | 4.33 | 9.95 g | Non-toxic | 4.38 | 0.28 g | Non-toxic | > 500 mg/kg | Non-toxic | Non-toxic | Non-toxic | 4.38 | Non-toxic | 4.33 | Non-toxic |
| N[C@@H](Cc1c[nH]c2ccccc12)C(=O)N[C@@H](Cc1c[nH]c2ccccc12)C(=O)N[C@@H](Cc1ccc(O)cc1)C(=O)OCc1ccccc1 (H-Trp-Trp-Tyr-OBn) | 4.44 | 7.5 | 1.78 g | 20.2% | 0.16 g | 4.40 | 9.76 g | Non-toxic | 4.44 | 0.27 g | Non-toxic | > 500 mg/kg | Non-toxic | Non-toxic | Non-toxic | 4.34 | Non-toxic | 4.36 | Non-toxic |
| N[C@@H](Cc1c[nH]c2ccccc12)C(=O)N[C@@H](Cc1c[nH]c2ccccc12)C(=O)N[C@@H](Cc1cnc[nH]1)C(=O)OCc1ccccc1 (H-Trp-Trp-His-OBn) | 4.50 | 8.34 | 1.78 g | 30.7% | 0.16 g | 4.57 | 10.04 g | Non-toxic | 4.58 | 0.28 g | Non-toxic | > 500 mg/kg | Non-toxic | Non-toxic | Non-toxic | 4.60 | Non-toxic | 4.56 | Non-toxic |
| C[C@H](NC(=O)[C@H](Cc1c[nH]c2ccccc12)NC(=O)[C@@H](N)Cc1c[nH]c2ccccc12)C(=O)OCc1ccccc1 (H-Trp-Trp-Ala-OBn) | 4.64 | 7.59 | 1.77 g | 50% | 0.16 g | 4.68 | 9.5 g | Non-toxic | 4.73 | 0.27 g | Non-toxic | > 500 mg/kg | Non-toxic | Non-toxic | Non-toxic | 4.74 | Non-toxic | 4.70 | Non-toxic |
| CC(C)C[C@H](NC(=O)[C@H](Cc1c[nH]c2ccccc12)NC(=O)[C@@H](N)Cc1c[nH]c2ccccc12)C(=O)OCc1ccccc1 (H-Trp-Trp-Leu-OBn) | 3.91 | 7.45 | 1.7 g | 3.29% | 0.16 g | 3.92 | 8.4 g |  | 3.93 | 0.26 g |  |  |  |  |  | 3.93 |  | 3.91 |  |
| N[C@@H](Cc1c[nH]c2ccccc12)C(=O)N[C@@H](Cc1c[nH]c2ccccc12)C(=O)N[C@@H](Cc1ccccc1)C(=O)OCc1ccccc1 (H-Trp-Trp-Phe-OBn) | 4.71 | 7.96 | 1.89 g | 56.7% | 0.16 g | 4.76 | 9.86 g | Non-toxic | 4.84 | 0.28 g | Non-toxic | > 500 mg/kg | Non-toxic | Non-toxic | Non-toxic | 4.83 | Non-toxic | 4.78 | Non-toxic |
| N[C@@H](Cc1c[nH]c2ccccc12)C(=O)N[C@@H](Cc1c[nH]c2ccccc12)C(=O)N[C@@H](Cc1c[nH]c2ccccc12)C(=O)OCc1ccccc1 (H-Trp-Trp-Trp-OBn) | 3.80 | 7.75 | 1.78 g | 19.1% | 0.16 g | 4.01 | 8.71 g |  | 3.94 | 0.29 g |  |  |  |  |  | 3.90 |  | 3.81 |  |
